Test results reported in ChEMBL document CHEMBL4017509, “A Dual Modulator of Farnesoid X Receptor and Soluble Epoxide Hydrolase To Counter Nonalcoholic Steatohepatitis” (J Med Chem, 2017).
Calls of active or inactive are those of the source. No cut-off for these calls is given here.

Legend:
[1] = target: Peroxisome proliferator-activated receptor alpha (Homo sapiens) (UniProt Q07869); experiment: Transactivation of human GAL4-fused PPARalpha ligand binding domain expressed in […] cells at 10 uM after 12 to 14 hrs by dual-glo luciferase reporter gene assay; assay type: cell-based
Peroxisome proliferator-activated receptor alpha (Homo sapiens), sequence (Q07869 whole entry, the tested form may be a part): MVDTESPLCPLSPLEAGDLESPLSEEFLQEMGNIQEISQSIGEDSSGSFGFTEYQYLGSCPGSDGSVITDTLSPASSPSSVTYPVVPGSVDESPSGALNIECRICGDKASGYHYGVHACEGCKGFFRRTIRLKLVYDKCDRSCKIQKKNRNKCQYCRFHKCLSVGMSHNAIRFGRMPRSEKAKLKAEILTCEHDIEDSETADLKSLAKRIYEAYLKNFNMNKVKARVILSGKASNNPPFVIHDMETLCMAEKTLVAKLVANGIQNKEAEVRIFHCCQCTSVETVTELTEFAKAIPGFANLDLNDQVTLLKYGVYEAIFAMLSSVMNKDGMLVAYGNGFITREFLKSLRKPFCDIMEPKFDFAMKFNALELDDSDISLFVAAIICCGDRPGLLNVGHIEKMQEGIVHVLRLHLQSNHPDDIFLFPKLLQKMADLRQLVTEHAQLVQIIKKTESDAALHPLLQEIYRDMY
In short: (§1)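 HEK293T cells in DMEM/10% FCS, Opti-MEM before Lipofectamine LTX transfection with pFR-Luc reporter, pRL-SV40 and pFA-CMV GAL4–LBD plasmid. 5 h later compound in 0.1% DMSO, Opti-MEM, overnight (12−14 h). Dual luciferase; firefly/renilla ×1000 = RLU, fold over DMSO control; triplicates, ≥3 independent repeats.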

[2] = target: Nuclear receptor subfamily 1 group I member 2 (Homo sapiens, UniProt O75469); experiment: Transactivation of human GAL4-fused PXR ligand binding domain expressed in […] cells at 10 uM after 12 to 14 hrs by dual-glo luciferase reporter gene assay; assay type: cell-based; in short: as §1
Nuclear receptor subfamily 1 group I member 2, sequence (O75469 whole entry, the tested form may be a part): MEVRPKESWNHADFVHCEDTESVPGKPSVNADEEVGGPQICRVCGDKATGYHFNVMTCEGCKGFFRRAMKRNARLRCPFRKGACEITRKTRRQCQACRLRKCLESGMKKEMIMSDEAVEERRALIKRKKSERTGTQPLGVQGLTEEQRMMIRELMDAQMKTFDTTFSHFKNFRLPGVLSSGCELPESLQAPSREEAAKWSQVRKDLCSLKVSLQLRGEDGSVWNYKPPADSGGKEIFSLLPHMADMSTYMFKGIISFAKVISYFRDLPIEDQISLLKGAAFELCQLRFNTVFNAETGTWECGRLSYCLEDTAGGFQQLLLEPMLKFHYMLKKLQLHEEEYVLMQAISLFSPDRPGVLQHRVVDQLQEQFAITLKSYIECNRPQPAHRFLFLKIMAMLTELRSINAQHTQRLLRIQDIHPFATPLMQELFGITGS

Bile acid receptor = target: T1, Bile acid receptor (Homo sapiens, UniProt Q96RI1); experiment: Transactivation of FXR in human HepG2 cells assessed as CYP7A1 mRNA expression at 0.1 uM after 8 to 16 hrs by SYBR green based qRT-PCR analysis relative to DMSO control; assay type: ADME, cell-based
T1 sequence (Q96RI1 whole entry): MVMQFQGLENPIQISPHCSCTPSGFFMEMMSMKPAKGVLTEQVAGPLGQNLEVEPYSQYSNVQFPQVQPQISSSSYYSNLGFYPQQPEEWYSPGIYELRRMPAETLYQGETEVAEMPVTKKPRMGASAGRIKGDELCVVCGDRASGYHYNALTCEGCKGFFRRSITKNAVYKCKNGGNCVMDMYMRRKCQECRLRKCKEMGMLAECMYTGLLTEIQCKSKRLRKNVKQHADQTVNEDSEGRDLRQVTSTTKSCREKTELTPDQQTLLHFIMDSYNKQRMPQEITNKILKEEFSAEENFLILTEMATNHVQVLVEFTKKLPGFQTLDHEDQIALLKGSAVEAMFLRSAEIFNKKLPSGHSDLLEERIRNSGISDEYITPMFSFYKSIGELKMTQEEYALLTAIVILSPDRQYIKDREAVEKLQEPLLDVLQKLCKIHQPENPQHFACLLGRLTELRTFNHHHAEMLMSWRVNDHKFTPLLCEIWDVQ
In short: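 HepG2 cells incubated with compound (0.1 or 1 μM) or 0.1% DMSO for 8 or 16 h, washed with cold PBS, RNA extracted. Quantified by SYBR Green real-time PCR, duplicate samples, at least four independent experiments. ΔΔCt method with GAPDH as reference gene. Expressed as % of vehicle (set to 100%), mean ± SEM.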

[3] = target: T2, Peroxisome proliferator-activated receptor gamma (Homo sapiens) (UniProt P37231); experiment: Transactivation of PPARgamma in human HepG2 cells assessed as FAM3A mRNA expression at 10 uM after 8 to 16 hrs by SYBR green based qRT-PCR analysis relative to DMSO control; assay type: cell-based
T2 sequence (whole entry): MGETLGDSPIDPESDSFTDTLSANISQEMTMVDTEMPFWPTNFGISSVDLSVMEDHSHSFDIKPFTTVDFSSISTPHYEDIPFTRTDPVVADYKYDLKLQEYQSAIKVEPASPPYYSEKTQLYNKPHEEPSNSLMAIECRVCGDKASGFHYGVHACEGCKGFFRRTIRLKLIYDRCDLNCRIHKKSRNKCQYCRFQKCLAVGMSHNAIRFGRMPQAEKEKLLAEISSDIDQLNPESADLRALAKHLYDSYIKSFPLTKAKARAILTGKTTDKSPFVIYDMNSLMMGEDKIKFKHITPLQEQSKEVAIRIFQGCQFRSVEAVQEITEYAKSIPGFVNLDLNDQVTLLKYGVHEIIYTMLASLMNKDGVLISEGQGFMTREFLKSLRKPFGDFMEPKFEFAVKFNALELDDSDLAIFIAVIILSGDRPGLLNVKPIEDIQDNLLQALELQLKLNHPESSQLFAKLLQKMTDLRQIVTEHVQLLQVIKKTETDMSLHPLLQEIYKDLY
In short: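 HepG2 cells treated 8 or 16 h with compound or 0.1% DMSO, washed in cold PBS, RNA extracted; SYBR Green qRT-PCR in duplicate, ≥4 independent experiments (n = 3 for CD36/FAM3A). ΔΔCt method with GAPDH reference; expression as % of vehicle (100%). Pioglitazone 1 μM used as positive control for the PPARγ genes.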

[4] = Metabolic stability in Sprague-Dawley rat liver microsomes assessed as compound remaining at 10 uM after 60 mins by HPLC analysis; assay type: ADME, microsome; settings: read-out: Stability
[5] = target: Oxysterols receptor LXR-beta (Homo sapiens) (UniProt P55055); experiment: Transactivation of human GAL4-fused LXRbeta ligand binding domain expressed in […] cells at 10 uM after 12 to 14 hrs by dual-glo luciferase reporter gene assay; assay type: cell-based; in short: as §1
Oxysterols receptor LXR-beta (Homo sapiens), sequence (P55055 whole entry, the tested form may be a part): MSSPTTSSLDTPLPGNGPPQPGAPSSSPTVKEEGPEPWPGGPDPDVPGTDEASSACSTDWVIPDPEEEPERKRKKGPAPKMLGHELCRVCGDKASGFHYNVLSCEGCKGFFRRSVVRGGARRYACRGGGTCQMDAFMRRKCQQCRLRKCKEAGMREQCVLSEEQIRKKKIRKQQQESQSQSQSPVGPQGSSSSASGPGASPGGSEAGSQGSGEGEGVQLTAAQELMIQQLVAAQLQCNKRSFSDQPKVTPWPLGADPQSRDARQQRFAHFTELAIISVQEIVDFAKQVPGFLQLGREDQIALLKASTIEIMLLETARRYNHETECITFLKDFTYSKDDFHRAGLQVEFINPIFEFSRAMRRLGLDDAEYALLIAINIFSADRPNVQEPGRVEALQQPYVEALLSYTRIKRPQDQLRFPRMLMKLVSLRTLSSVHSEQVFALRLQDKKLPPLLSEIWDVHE

[6] = target: T3, Bile acid receptor (Homo sapiens) (UniProt Q96RI1); experiment: Transactivation of FXR in human HepG2 cells assessed as FGF19 mRNA expression at 1 uM after 8 to 16 hrs by SYBR green based qRT-PCR analysis relative to DMSO control; assay type: cell-based
T3 sequence (whole entry): T1 sequence (Q96RI1 whole entry)
In short: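 HepG2 cells incubated with test compound (0.1 and 1 μM) or 0.1% DMSO for 8 or 16 h, washed in cold PBS, RNA extracted; target mRNA by SYBR Green qRT-PCR, duplicate samples, ≥4 independent experiments; comparative ΔΔCt with GAPDH reference, vehicle set as 100%.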

Liver = experiment: Drug metabolism in Sprague-Dawley rat liver microsomes assessed as N-(2-chloro-4-(methylsulfonamido)benzyl)-4-(1-hydroxy-2-methylpropan-2-yl)benzamide formation at 10 uM preincubated with NADPH regenerating system for 5 mins followed by addition of liver microsomes by LC-MS/MS method; assay type: ADME, microsome

CC(C)(C)c1ccc(C(=O)NCc2ccc(NS(C)(=O)=O)cc2Cl)cc1
Activity [1]: inactive
Activity [2]: Not Active
Activity (Bile acid receptor): 50%
Activity [3]: 142%
remaining at 1 h, 10 µM [4]: > 50%
Activity [5]: inactive
Activity [6]: 325%
Drug metabolism (Liver): Metabolite_Detected
